Reference: ChEMBL document CHEMBL1123396, “Glycine antagonists. Synthesis, structure, and biological effects of some bicyclic 5-isoxazolol zwitterions” (J Med Chem, 1986)

Tests used:
[1] = biological target: GABA-A receptor; anion channel; assay: In vitro inhibition of [3H]GABA binding to Gamma-aminobutyric acid receptor from rat brain synaptic membranes.; format: cell membranes, Membrane
In short: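 Rat brain synaptic membranes (0.8–1.2 mg protein) incubated in triplicate in 50 mM Tris-citrate pH 7.1 with 5 nM [3H]GABA and various test concentrations, 15 min at 2 °C. Centrifugation at 48000g for 10 min, pellets rinsed twice with cold water, scintillation counting. Nonspecific binding (1 mM GABA) subtracted. IC50 by log-probit analysis of inhibition at at least four concentrations.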

[2] = pKa value of the compound; format: physicochemical
In short: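 Potentiometric titration with 0.1 N NaOH to pH ca. 10, ionic strength held constant with 0.15 M KCl.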

GABA transporter = GABA transporter (Rattus norvegicus, UniProt P31647+P23978+P31646+P48056); assay: In vitro inhibition of rat neuronal (synaptosomal) GABA uptake.; format: protein assay
In short: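 Crude rat whole-brain synaptosomes (homogenized in 0.32 M sucrose, 600g and 25000g spins at 4 °C) suspended in oxygenated phosphate medium. Preincubated 10 min at 25 °C with inhibitor, then [3H]GABA added to 50 nM final and incubated 10 min more. Rapid glass-fiber filtration, ice-cold buffer wash, scintillation counting.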

SMILES: Oc1noc2c1CNCC2
- IC50 [1]: 72 µM

SMILES: Oc1onc2c1CCNCC2
- pKa [2]: 3.3
- IC50 [1]: 15 µM
- IC50 (GABA transporter): > 300 µM

SMILES: Oc1onc2c1CNCCC2
- pKa [2]: 2.6
- IC50 [1]: > 100 µM
- IC50 (GABA transporter): > 300 µM

SMILES: NCCC(N)C(=O)O (stereo unspecified)
- pKa [2]: 4
- IC50 [1]: 0.033 µM

SMILES: Oc1onc2c1CNCC2
- pKa [2]: 3
- IC50 [1]: 100 µM
- IC50 (GABA transporter): 130 µM

SMILES: Oc1noc2c1CCNCC2
- IC50 (GABA transporter): > 300 µM

SMILES: Oc1onc2c1CCCNC2
- pKa [2]: 2.5
- IC50 [1]: > 100 µM
- IC50 (GABA transporter): > 300 µM
